Laboratory results: ChEMBL document CHEMBL4014346, “Lead Optimization Generates CYP11B1 Inhibitors of Pyridylmethyl Isoxazole Type with Improved Pharmacological Profile for the Treatment of Cushing's Disease” (J Med Chem, 2017)

How the values were obtained:
[1] = Selectivity ratio of IC50 for human CYP11B2 expressed in hamster V79MZ cells to IC50 for human CYP11B1 expressed in hamster V79MZ cells
Procedure, shortened: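 V79MZ cells expressing recombinant human CYP11B1 or CYP11B2, or rat CYP11B1, incubated with [1,2-³H]-11-deoxycorticosterone (100 nM) and inhibitor over a range of concentrations; ketoconazole as reference.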

[2] = AUC (0 to infinity) in Sprague-Dawley rat at 5 mg/kg, iv administered as single dose by HPLC-MS/MS analysis; type: ADME, organism-based; design: dose 5 mg/kg, route intravenous, time infinity; details: in vivo
Plasma = assay: Plasma concentration in Sprague-Dawley rat at 28 mg/kg, po administered as single dose by HPLC-MS/MS analysis; type: ADME, organism-based; details: in vivo
Procedure, shortened: (§1)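 Female Sprague-Dawley rats (244–299 g), 2 animals, given one oral dose under 2% isoflurane as a freshly sonicated suspension in 0.5% porcine gelatin/5% mannitol in water. Tail-vein plasma precipitated with acetonitrile plus diphenhydramine internal standard, quantified by HPLC-MS/MS in duplicate. Noncompartmental analysis; Cmax and Tmax read directly from the concentration–time curve; F derived against iv dosing.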

[3] = Cmax in Sprague-Dawley rat at 5 mg/kg, iv administered as single dose by HPLC-MS/MS analysis; type: ADME, organism-based; design: dose 5 mg/kg, route intravenous; details: in vivo
Procedure, shortened: (§2)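 Female Sprague-Dawley rats (244–299 g), 2 animals; single iv dose in PEG300/ethanol/water (60/10/30), under 2% isoflurane anesthesia. Tail-vein blood taken into sodium citrate, plasma spun down, precipitated with acetonitrile containing diphenhydramine internal standard, analysed by HPLC-MS/MS with duplicate injections. Mean parameters from noncompartmental analysis.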

[4] = Cmax in Sprague-Dawley rat at 28 mg/kg, po administered as single dose by HPLC-MS/MS analysis; type: ADME, organism-based; design: dose 28 mg/kg, route oral; details: in vivo; procedure, shortened: as §1
[5] = Tmax in Sprague-Dawley rat at 28 mg/kg, po administered as single dose by HPLC-MS/MS analysis; type: ADME, organism-based; details: in vivo; procedure, shortened: as §1
[6] = AUC (0 to infinity) in Sprague-Dawley rat at 28 mg/kg, po administered as single dose by HPLC-MS/MS analysis; type: ADME, organism-based; design: dose 28 mg/kg, route oral, time infinity; details: in vivo
[7] = Oral bioavailability in Sprague-Dawley rat at 28 mg/kg administered as single dose by HPLC-MS/MS analysis; type: ADME, organism-based; details: in vivo; procedure, shortened: as §1
[8] = Clearance in Sprague-Dawley rat at 5 mg/kg, iv administered as single dose by HPLC-MS/MS analysis; type: ADME, organism-based; details: in vivo; procedure, shortened: as §2
Rattus norvegicus = assay: Time at which plasma concentration stays above in vitro rat CYP11B1 IC50 in Sprague-Dawley rat at 28 mg/kg, po administered as single dose; procedure, shortened: as §1
[9] = Half life in Sprague-Dawley rat at 28 mg/kg, po administered as single dose by HPLC-MS/MS analysis; type: ADME, organism-based; details: in vivo; procedure, shortened: as §1
[10] = Half life in Sprague-Dawley rat at 5 mg/kg, iv administered as single dose by HPLC-MS/MS analysis; type: ADME, organism-based; details: in vivo; procedure, shortened: as §2
[11] = Volume of distribution at steady state in Sprague-Dawley rat at 5 mg/kg, iv administered as single dose by HPLC-MS/MS analysis; type: ADME, organism-based; details: in vivo, read-out: Vdss; procedure, shortened: as §2

Structure (SMILES): Cc1cncc(Cc2cc(-c3ccccc3)no2)c1
- Ratio IC50 [1]: 16

Structure (SMILES): COc1cncc(Cc2cc(-c3ccccc3)no2)c1
- AUC(0-inf) [2]: 3680 ng·h/mL
- concentration (Plasma): 4.11 µM
- Cmax [3]: 27.8 µM
- Cmax [4]: 6.4 µM
- Tmax [5]: 2.5 h
- AUC(0-inf) [6]: 10200 ng·h/mL
- bioavailability [7]: 50%
- clearance [8]: 22.6 mL/min/kg
- Time (Rattus norvegicus): <=7 hr
- half-life [9]: 3.3 h
- half-life [10]: 4.8 h
- Vd [11]: 3.1 L/kg
